Measured values reported in ChEMBL document CHEMBL4145507, “Design, synthesis and biological evaluation of novel indole-benzimidazole hybrids targeting estrogen receptor alpha (ER-α)” (Eur J Med Chem, 2018).
Activity calls are given as the source filed them. No cut-off for these calls is given here.

Columns and labels:
T47D [1] = assay: Downregulation of ERalpha mRNA levels in human T47D cells at 15 uM after 48 hrs by semi-quantitative RT-PCR analysis; format: functional, cell-based
How it was run: (§1)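 T47D cells exposed 48 h; total RNA extracted with TRIzol, checked by NanoDrop and denaturing agarose gel, then reverse transcribed. ERα transcript amplified, run on agarose gel and quantified by densitometry, normalized to GAPDH; representative of three experiments.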

PBMC = assay: Cytotoxicity against human PBMC at 100 uM after 48 hrs by MTT assay; format: cell-based
How it was run: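 PBMCs isolated from fresh blood of a healthy donor, held in RPMI-1640 with 10% FBS and antibiotic at 37 °C, 5% CO2. About 10^4 cells seeded per well, then MTT read-out as for the T47D assay (0.5 mg/ml MTT, 4 h, acidified DMSO, 570/620 nm).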

T47D [2] = assay: Antiproliferative activity against human T47D cells after 48 hrs by MTT assay
Estrogen receptor = target: T1, Estrogen receptor (Homo sapiens, UniProt P03372); assay: Displacement of fluoromone TM from recombinant human ERalpha after 2 hrs by fluorescence polarization analysis
T1 sequence (P03372 whole entry): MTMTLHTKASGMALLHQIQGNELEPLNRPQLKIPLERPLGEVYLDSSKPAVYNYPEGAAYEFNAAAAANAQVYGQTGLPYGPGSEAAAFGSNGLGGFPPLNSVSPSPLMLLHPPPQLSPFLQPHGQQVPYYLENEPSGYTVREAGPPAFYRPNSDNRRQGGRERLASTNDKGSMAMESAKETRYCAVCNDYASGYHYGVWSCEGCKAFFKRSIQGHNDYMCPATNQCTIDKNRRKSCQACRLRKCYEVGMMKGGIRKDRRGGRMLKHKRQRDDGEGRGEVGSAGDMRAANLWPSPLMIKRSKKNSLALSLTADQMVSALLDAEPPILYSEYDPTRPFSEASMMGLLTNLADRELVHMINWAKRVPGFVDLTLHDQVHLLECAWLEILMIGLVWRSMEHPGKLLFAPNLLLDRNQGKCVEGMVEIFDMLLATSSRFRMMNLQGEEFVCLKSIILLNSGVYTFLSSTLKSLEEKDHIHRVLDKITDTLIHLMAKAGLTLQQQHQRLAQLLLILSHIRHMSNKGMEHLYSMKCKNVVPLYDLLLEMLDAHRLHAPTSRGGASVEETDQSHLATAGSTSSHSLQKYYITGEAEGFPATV
How it was run: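 Fluorescence polarization kit: serially DMSO-diluted compound mixed with recombinant human ERα/Fluormone ES2 complex, at least 2 h at room temperature in the dark. Controls were oestradiol for minimum polarization and free tracer. Percent inhibition normalized; IC50 from non-linear regression as the concentration displacing half of the bound ligand.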

T47D [3] = assay: Downregulation of ERalpha mRNA levels in human T47D cells at 5 uM after 48 hrs by semi-quantitative RT-PCR analysis; format: functional, cell-based; how it was run: as §1
[4] = Drug uptake in human T47D cell cytosol at 5 uM after 24 hrs by confocal laser scanning microscopic method; format: ADME, subcellular
T47D [5] = assay: Downregulation of ERalpha protein levels in human T47D cells at 5 uM after 48 hrs by Western blot analysis; format: functional
How it was run: (§2)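 T47D cells exposed 48 h, lysed in modified RIPA (50 mM Tris-HCl pH 7.4, 150 mM NaCl, 1 mM EDTA, 1% NP-40, protease inhibitors), protein by Bradford. 50 µg protein run on 10% SDS-PAGE, transferred to nitrocellulose, blocked with 5% milk, probed overnight at 4 °C with rabbit anti-ERα (HC-20), HRP secondary, ECL detection. Normalized to β-actin; three experiments.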

[6] = Drug uptake in human T47D cell nucleus at 5 uM after 24 hrs by confocal laser scanning microscopic method; format: ADME, subcellular
[7] = Drug uptake in human T47D cell plasma membrane at 5 uM after 24 hrs by confocal laser scanning microscopic method; format: ADME, cell membranes
[8] = Drug uptake in human T47D cell cytosol at 15 uM after 24 hrs by confocal laser scanning microscopic method; format: ADME, subcellular
[9] = Drug uptake in human T47D cell nucleus at 15 uM after 24 hrs by confocal laser scanning microscopic method; format: ADME, subcellular
T47D [10] = assay: Downregulation of ERalpha protein levels in human T47D cells at 15 uM after 48 hrs by Western blot analysis; format: functional; how it was run: as §2
[11] = Drug uptake in human T47D cell plasma membrane at 15 uM after 24 hrs by confocal laser scanning microscopic method; format: ADME, cell membranes

SMILES	IC50 (T47D [2]) [µM]	IC50 (Estrogen receptor) [µM]	Activity (PBMC)	also measured
Cc1c(-c2ccc(O)cc2)n(Cc2ccc(OCCN3CCCCCC3)cc2)c2ccc(O)cc12	–	–	–	Activity (T47D [1]): Active
c1ccc2[nH]c(-c3nc4ccccc4[nH]3)cc2c1	6.2	–	Non-Toxic	–
O=C(c1ccccc1)c1ccc2[nH]c(-c3cc4ccccc4n3Cc3ccccc3)nc2c1	–	–	Non-Toxic	–
BrC1=CN2NC(c3cc4ccccc4[nH]3)=NC2N=C1 (configuration not stated)	24.4	–	Non-Toxic	–
Brc1ccc2[nH]c(-c3cc4ccccc4[nH]3)nc2c1	4.99	0.0804	Non-Toxic	Activity (T47D [3]): Active; Drug uptake [4]: Active; Activity (T47D [5]): 27.5%; Drug uptake [6]: Not Active; Drug uptake [7]: Active
c1ccc(Cn2c(-c3nc4cccnc4[nH]3)cc3ccccc32)cc1	–	–	Non-Toxic	–
c1ccc2[nH]c(-c3nc4cccnc4[nH]3)cc2c1	–	–	Non-Toxic	–
Cc1cccc2[nH]c(-c3cc4ccccc4[nH]3)nc12	8.9	0.192	Non-Toxic	–
Cc1cc(C)c2nc(-c3cc4ccccc4[nH]3)[nH]c2c1	24.8	–	Non-Toxic	–
c1ccc2[nH]c(C3=Nc4cccc5cccc(c45)N3)cc2c1	20.5	0.202	Non-Toxic	–
Brc1cnc2[nH]c(-c3cc4ccccc4[nH]3)nc2c1	21	–	Non-Toxic	–
Clc1cc2nc(-c3cc4ccccc4[nH]3)[nH]c2cc1Cl	21.2	–	Non-Toxic	–

Further lines, with some results ahead:

IC50 (T47D [2]) [µM]	IC50 (Estrogen receptor) [µM]	SMILES	Activity (PBMC)	also measured
21.8	0.0331	Cc1cc(C)c2nc(-c3cc4ccccc4n3Cc3ccccc3)[nH]c2c1	Non-Toxic	–
–	0.387	Cc1cccc2[nH]c(-c3cc4ccccc4n3Cc3ccccc3)nc12	Non-Toxic	–
–	0.3	Brc1cnc2[nH]c(-c3cc4ccccc4n3Cc3ccccc3)nc2c1	Non-Toxic	–
22.5	0.0767	Clc1cc2nc(-c3cc4ccccc4n3Cc3ccccc3)[nH]c2cc1Cl	Non-Toxic	–
13.4	–	c1ccc(Cn2c(-c3nc4cc5ccccc5cc4[nH]3)cc3ccccc32)cc1	Non-Toxic	–
–	0.0469	O=C(c1ccccc1)c1ccc2[nH]c(-c3cc4ccccc4[nH]3)nc2c1	Non-Toxic	–
23.4	–	c1ccc2cc3[nH]c(-c4cc5ccccc5[nH]4)nc3cc2c1	Non-Toxic	–
–	0.539	BrC1=CN2NC(c3cc4ccccc4n3Cc3ccccc3)=NC2N=C1 (configuration not stated)	Non-Toxic	–
15.5	0.0736	Brc1ccc2[nH]c(-c3cc4ccccc4n3Cc3ccccc3)nc2c1	Non-Toxic	Drug uptake [8]: Active; Drug uptake [9]: Not Active; Activity (T47D [10]): 57.42%; Drug uptake [11]: Active; Activity (T47D [1]): Active
21.4	0.259	c1ccc(Cn2c(-c3nc4ccccc4[nH]3)cc3ccccc32)cc1	Non-Toxic	–
